Reference: EPA's CvTdb concentration-time database

Experiments:
Rat [1] = test: concentration in plasma after dosing; settings: 0.5 h; dosed: Primidone; 130 mg/kg; oral; Male; Harlan Sprague Dawley
Rat [2] = test: concentration in plasma after dosing; settings: 0.25 h; dosed: Primidone; 30 mg/kg; oral; Male; F344
Rat [3] = test: concentration in plasma after dosing; settings: 0.25 h; dosed: Primidone; 30 mg/kg; oral; Male; F344; remark: listed apart in the source
Mouse [4] = test: concentration in plasma after dosing; settings: 10 min; dosed: 2-Hydroxy-4-methoxybenzophenone; 500 mg/kg; oral; Male; B6C3F1
Rat [5] = test: concentration in plasma after dosing; settings: dosed: 2-Hydroxy-4-methoxybenzophenone, 100 mg/kg, oral, Male, F344
Rat [6] = test: concentration in plasma after dosing; settings: dosed: 2-Hydroxy-4-methoxybenzophenone, 100 mg/kg, oral, Female, F344
Mouse [7] = test: concentration in plasma after dosing; settings: 2 h; dosed: 2-Hydroxy-4-methoxybenzophenone; 500 mg/kg; oral; Male; B6C3F1
Rat [8] = test: concentration in plasma after dosing; settings: dosed: Methyleugenol, 37 mg/kg, iv, Male, F344
Hamster [9] = test: concentration in plasma after dosing; settings: dosed: 2,4-Dichlorophenoxyacetic acid, 8.0 mg/kg, iv, Male, Syrian Golden
Method in brief: (§1)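 Concentration-versus-time or amount-versus-time points were compiled from published in vivo toxicokinetic studies and from two structured collections. The studies were found by PubMed searching, classifier screening and manual review. Points were mostly digitised from plot screenshots with WebPlotDigitizer, otherwise copied from tables, and kept in the reported units. Dose, route, subject details and medium were curated by hand from each paper, and sampling and analytical methods follow each source and were often unreported.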

Rat [10] = test: concentration in plasma after dosing; settings: dosed: 2,4-Dichlorophenoxyacetic acid, 7.0 mg/kg, oral, Male, Sprague-Dawley
Hamster [11] = test: concentration in plasma after dosing; settings: dosed: 2,4-Dichlorophenoxyacetic acid, 8.0 mg/kg, oral, Male, Syrian Golden
Method in brief: as §1

Rat [12] = test: concentration in brain after dosing; settings: 1.5 h; dosed: alpha-Thujone; 50 mg/kg; oral; Female; Harlan Sprague Dawley
Rat [13] = test: concentration in plasma after dosing; settings: 6 h; dosed: alpha-Thujone; 50 mg/kg; oral; Female; Harlan Sprague Dawley
Rat [14] = test: concentration in plasma after dosing; settings: 2 min; dosed: alpha-Thujone; 25 mg/kg; oral; Male; Harlan Sprague Dawley
Rat [15] = test: concentration in brain after dosing; settings: 0.5 h; dosed: alpha-Thujone; 50 mg/kg; oral; Male; Harlan Sprague Dawley
Rat [16] = test: concentration in plasma after dosing; settings: 10 min; dosed: alpha-Thujone; 25 mg/kg; oral; Male; Harlan Sprague Dawley
Rat [17] = test: concentration in brain after dosing; settings: 10 min; dosed: alpha-Thujone; 25 mg/kg; oral; Male; Harlan Sprague Dawley
Rat [18] = test: concentration in brain after dosing; settings: 0.5 h; dosed: alpha-Thujone; 50 mg/kg; oral; Female; Harlan Sprague Dawley
Rat [19] = test: concentration in brain after dosing; settings: 1.5 h; dosed: alpha-Thujone; 50 mg/kg; oral; Male; Harlan Sprague Dawley
human = test: concentration in blood after dosing; negative times count back from the end of exposure; settings: dosed: trichloroethylene, 100 ppm, inhalation, duration: 6 hr, female
Method in brief: as §1

Rat [20] = test: concentration in liver after dosing; settings: 1200 h; dosed: Perfluorohexane-1-sulphonic acid – potassium salt; 16 mg/kg; oral; Male; Harlan Sprague Dawley
Rat [21] = test: concentration in kidney after dosing; settings: 528 h; dosed: Perfluorohexane-1-sulphonic acid – potassium salt; 16 mg/kg; oral; Female; F344
Rat [22] = test: concentration in liver after dosing; settings: 192 h; dosed: Perfluorohexane-1-sulphonic acid – potassium salt; 16 mg/kg; oral; Female; F344
Rat [23] = test: concentration in kidney after dosing; settings: 96 h; dosed: Perfluorohexane-1-sulphonic acid – potassium salt; 16 mg/kg; oral; Female; Harlan Sprague Dawley
Rat [24] = test: concentration in brain after dosing; settings: 3 h; dosed: Perfluorohexane-1-sulphonic acid – potassium salt; 16 mg/kg; oral; Female; Harlan Sprague Dawley
Rat [25] = test: concentration in brain after dosing; settings: 24 h; dosed: Perfluorohexane-1-sulphonic acid – potassium salt; 16 mg/kg; oral; Female; F344
Rat [26] = test: concentration in liver after dosing; settings: 24 h; dosed: Perfluorohexane-1-sulphonic acid – potassium salt; 16 mg/kg; oral; Female; F344
Rat [27] = test: concentration in kidney after dosing; settings: 6 h; dosed: Perfluorohexane-1-sulphonic acid – potassium salt; 16 mg/kg; oral; Female; F344
Rat [28] = test: concentration in plasma after dosing; settings: dosed: Pyridine, 5 mg/kg, iv, Male, F344
Rat [29] = test: concentration in plasma after dosing; settings: 0.25 h; dosed: Pyridine; 10 mg/kg; iv; Male; F344
Rat [30] = test: concentration in plasma after dosing; settings: 2 min; dosed: Pyridine; 10 mg/kg; oral; Male; F344
Rat [31] = test: concentration in plasma after dosing; settings: 50 min; dosed: Pyridine; 10 mg/kg; iv; Male; F344

CCC1(c2ccccc2)C(=O)NCNC1=O [Primidone]
Settings | concentration in plasma [ng/mL]
Rat [1] | 55800
Rat [2] | 7800
Rat [3] | 6800

O=C(c1ccccc1)c1ccc(O)cc1O [2,4-Dihydroxybenzophenone]
Settings | concentration in plasma [ng/mL]
Mouse [4] | 856
Mouse [7] | 318

concentration in plasma [ng/mL]
Settings | Rat [5] | Rat [6]
0.25 h | 61.2 | 123
4 h | 48.4 | 77.4

C=CCc1ccc(OC)c(OC)c1 [Methyleugenol]
Rat [8]
Settings | concentration in plasma [ng/mL]
3 h | 263
5 min | 29200

O=C(O)COc1ccc(Cl)cc1Cl [2,4-Dichlorophenoxyacetic acid]
Settings | concentration in plasma [ng/mL]
Hamster [9], 0.25 h | 13500
Hamster [9], 0.5 h | 7690
Hamster [11], 0.25 h | 21800
Hamster [11], 0.5 h | 8620
Hamster [11], 1 h | 1740
Hamster [11], 1.5 h | 761
Hamster [11], 2 h | 1360
Hamster [11], 2.5 h | 115
Hamster [11], 5 min | 25700
Hamster [11], 6 h | 466
Rat [10], 0.25 h | 9530
Rat [10], 0.5 h | 10100
Rat [10], 2 h | 13900
Rat [10], 2.5 min | 4360
Rat [10], 3 h | 2020
Rat [10], 4 h | 2030
Rat [10], 5 h | 3730
Rat [10], 6 h | 776
Rat [10], 10 min | 8480

CC(C)[C@]12CC(=O)[C@H](C)[C@H]1C2 [alpha-Thujone]
Settings | concentration in brain [ng/g] | concentration in plasma [ng/mL]
Rat [12] | 1020 | –
Rat [13] | – | 169
Rat [14] | – | 18
Rat [15] | 5490 | –
Rat [16] | – | 408
Rat [17] | 3920 | –
Rat [18] | 8580 | –
Rat [19] | 1800 | –

OCC(Cl)(Cl)Cl [trichloroethanol]
human
Settings | concentration in blood [ng/mL]
0 h | 7540
18 h | 3770
24 h | 7410
42 h | 2960
48 h | 6640
66 h | 2540
72 h | 6900
90 h | 3410
96 h | 6090

Settings | concentration in blood [ng/mL]
human, -6 h, during exposure | 222

O=S(=O)([O-])C(F)(F)C(F)(F)C(F)(F)C(F)(F)C(F)(F)C(F)(F)F.[K+] [Perfluorohexane-1-sulphonic acid – potassium salt]
Settings | concentration in brain [ng/g] | concentration in kidney [ng/g] | concentration in liver [ng/g]
Rat [20] | – | – | 15500
Rat [21] | – | 8530 | –
Rat [22] | – | – | 40300
Rat [23] | – | 5570 | –
Rat [24] | 1560 | – | –
Rat [25] | 1390 | – | –
Rat [26] | – | – | 78000
Rat [27] | – | 36400 | –

c1ccncc1 [Pyridine]
Rat [28]
Settings | concentration in plasma [ng/mL]
0.05 h | 4920
4 h | 1440

Settings | concentration in plasma [ng/mL]
Rat [29] | 4870
Rat [30] | 453
Rat [31] | 4150
